Measured values collected from several papers.
Each line is one published result; the experiments were not run side by side.
Target: Adenosine receptor A2a (ADORA2A, Homo sapiens, UniProt P29274)

COCc1c(-c2cc3cc(C)cc(OC)c3s2)c2c(N)ncnn2c1CN1CCNC(=O)C1 — inhibition (ligand displacement; radioligand; 10 µM): 7%
CCN(CC)CCCC[C@H](NC(=O)[C@H](CC(C)C)NC(=O)[C@H](C)NC(=O)[C@H](Cc1ccccc1)NC(=O)c1ccc(C(C)(C)C)cc1)C(=O)N[C@@H](CO)C(=O)OC — remaining binding (ligand displacement; radioligand; 10 µM): 102%
OC[C@@]12C[C@@H]1[C@@H](n1cnc3c(NC(C4CCCC4)C4CCCC4)nc(Cl)nc31)[C@H](O)[C@@H]2O — inhibition (ligand displacement; radioligand; 10 µM): 24%
COc1ccc(S(=O)(=O)N2CCCCC2)cc1C — inhibition (ligand displacement; radioligand; 10 µM): < 30%
OC[C@@]12C[C@@H]1[C@@H](n1cnc3c(NC(C4CCCC4)C4CCCC4)nc(Cl)cc31)[C@H](O)[C@@H]2O — inhibition (ligand displacement; radioligand; 10 µM): -12%
CC(C)N1CCC[C@H]1CNC(=O)c1cn(C2CCCC2)c(=O)c2c1c1ccccc1n2C — inhibition (ligand displacement; radioligand; 10 µM): 6%
C[C@H](C(=O)N[C@H]1COc2ccccc2[C@@H]1S(C)(=O)=O)c1ccc(F)cc1 — inhibition (cell-free assay; 10 µM): 1%
CC(C)Cn1cnc2c(N)nc3ccccc3c21 — inhibition (ligand displacement; radioligand; 10 µM): 89%
O=C(Nc1cccnn1)N1CCN([C@@H]2CCOc3cc(C(F)(F)F)ccc32)CC1 — inhibition (ligand displacement; 20 µM): 15%
Clc1ccc2c(C3CCN(CCc4c[nH]c5ccccc45)CC3)c[nH]c2c1 — inhibition (ligand displacement; radioligand; 10 µM): -12%
c1ccc(C(NCCNC(c2ccccc2)c2ccccc2)c2ccccc2)cc1 — inhibition (cell-free assay; 10 µM): 12%
Nc1ncc(-c2nc(N3CCOCC3)nc(N3CCOCC3)n2)c(C(F)F)n1 — remaining signal (cell-free assay; radioligand; 10 µM): 93.3%
O=c1ccc2ccccc2o1 — inhibition (ligand displacement; radioligand; 10 µM): -4.26%
